Assay outcomes from PubChem.
MEKK2 mut-MEK5 – signal of MEK5 binding to mutant human MEKK2 PB1 domain; actives 0.35% (n = 290,000); percent response, % at 10 µM; AID 1530; bead flow cytometry, Alexa488-MEK5 binding to MEKK2 mutant; in the data active = percent response above about 24%, passing the limit was not always enough
MEKK2 WT-MEK5 – raises or lowers MEK5 binding to wildtype human MEKK2 PB1 domain; Q9Y2U5; bead flow cytometry, Alexa488-MEK5 binding to MEKK2 WT; actives lie on both sides; binding response (% of control), % at 10 µM; actives 1.1% (n = 290,000); in the data active = binding response below about 67% or above about 130%
Hep lipid drop – hepatic lipid droplet formation modulation. AML12 mouse hepatocytes, oleate lipid droplets, BODIPY imaging. inhibition, % at 6.5 µM. actives 0.4% (n = 240,000). AID 1656;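 active = lipid droplet intensity inhibited by at least 50%, with more than 500 cells counted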
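material = mouse AML12 hepatocyte cell line, fixed after treatment | also added = 100 µM oleic acid challenge | doses = compound at 6.5 µM only | schedule = overnight exposure | technique = Image-based BODIPY and DAPI two-channel analysis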
MEKK3 PB1 HTS – raises or lowers MEK5 binding to the human MEKK3 PB1 domain. binding response (% of control), % at 10 µM. bead-based flow cytometry, Alexa488-MEK5 binding to MEKK3; actives lie on both sides; 0 = blocked by unlabeled MEK5, 100 = vehicle. AID 1529. Q99759. actives 1.4% (n = 290,000);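 active = binding response more than 3 SD above or below the average of its plate-row segment, actives on both sides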;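 note: Alexa488 bead fluorescence after subtracting the streptavidin-only scavenger bead signal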
Target sequence (Q99759 whole entry, looked up, the tested form may be a part): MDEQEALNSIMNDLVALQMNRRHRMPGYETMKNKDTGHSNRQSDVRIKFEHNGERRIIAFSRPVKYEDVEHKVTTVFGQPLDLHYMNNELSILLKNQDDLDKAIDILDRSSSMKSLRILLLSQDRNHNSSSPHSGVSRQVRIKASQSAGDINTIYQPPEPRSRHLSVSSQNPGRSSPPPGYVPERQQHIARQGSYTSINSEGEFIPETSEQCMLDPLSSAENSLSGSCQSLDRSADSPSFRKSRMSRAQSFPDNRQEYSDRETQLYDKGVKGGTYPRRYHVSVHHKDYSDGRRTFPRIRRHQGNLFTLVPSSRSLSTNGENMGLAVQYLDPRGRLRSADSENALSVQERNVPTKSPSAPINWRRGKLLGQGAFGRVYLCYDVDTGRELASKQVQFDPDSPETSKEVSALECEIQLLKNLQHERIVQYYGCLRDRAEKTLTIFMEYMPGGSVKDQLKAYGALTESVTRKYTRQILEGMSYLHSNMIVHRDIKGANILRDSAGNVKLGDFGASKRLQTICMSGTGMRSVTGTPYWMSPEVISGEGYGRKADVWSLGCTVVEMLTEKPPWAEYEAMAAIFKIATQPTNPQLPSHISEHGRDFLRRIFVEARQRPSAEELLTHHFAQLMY
MEKK2wt confirm – raises or lowers MEK5 binding to wildtype human MEKK2, retest; bead flow cytometry, Alexa488-MEK5 binding to MEKK2 WT; actives lie on both sides; actives 2.4% (n = 5,900); AID 1892; shares compounds with MEKK3 PB1 HTS; binding response (% of control), % at 10 µM; in the data active = binding response below about 16% or above about 210%; inactive = in between
MEKK2mut-MEK5 – signal of MEK5 binding to mutant human MEKK2, retest | shares compounds with MEKK3 PB1 HTS | bead flow cytometry, Alexa488-MEK5 binding to MEKK2 mutant | actives 2% (n = 5,900) | percent response, % at 10 µM | AID 1893; in the data active = percent response mostly above about 71%, no sharp cut-off; inactive = mostly below about 38%;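 note: higher means compound restores mutant binding toward wildtype level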
MEKK3-MEK5 inh – confirmation of inhibitors of MEK5 binding to human MEKK3 | actives 1.8% (n = 5,900) | binding response (% of control), % at 10 µM | shares compounds with MEKK3 PB1 HTS | bead flow cytometry, Alexa488-MEK5 binding to MEKK3; stronger effect = lower value | AID 1894;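 active = binding response below 72% of control, or above a set upper limit, though filed actives all read lower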;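 note: 100% = DMSO only wells and 0% = binding blocked by excess unlabeled MEK5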
The depositor's hits bear a star; · = not tested or not shown; [ ] = another dose, or the depositor's remark. This is a sample that favours compounds with a hit; in the whole collection about 2.6% have one here.

SMILES | MEKK2 mut-MEK5 | MEKK2 WT-MEK5 | Hep lipid drop | MEKK3 PB1 HTS | MEKK2wt confirm | MEKK2mut-MEK5 | MEKK3-MEK5 inh
Nc1nc(Cl)cc(Sc2ccc3ccccc3c2)n1 | 26* | 119 | · | 115 | 111 | 4 | 106
COc1ccccc1N1CCN(Cc2cc3c(cc2[N+](=O)[O-])OCO3)CC1 | 10 | 106 | -2 | 103 | · | · | ·
CN(C)CCN(C(=O)c1ccc2c(c1)CCCC2)c1nc2cc3c(cc2s1)OCCO3 | 4 | 118 | 5 | 102 | · | · | ·
Cc1c(NC(=O)c2ccc3c(c2)OCO3)cccc1-c1nc2ccccc2o1 | 4 | 113 | · | 131* | 108 | 13 | 111
CCCCC(CC)Cn1c(N)c(C#N)c2nc3ccccc3nc21 (stereo not drawn) | 54* | 183* | -5 | 118 | 100 | -1 | 105
COc1ccc2[nH]c(C)c(CCNC(=S)Nc3ccc(F)cc3)c2c1 | -5 | 101 | -8 | 108 | · | · | ·
O=C(NCCCN1CCCC1)c1cc(Sc2ccc(F)cc2)nc2ccccc12 | 1 | 122 | 2 | 133* | 125 | 13 | 104
Cc1ccc(C(=O)C[n+]2ccc(Cc3ccccc3)cc2)cc1 | 2 | 106 | -1 | 104 | · | · | ·
CCOc1cccc(C(=O)Nc2ccc(N3CCN(S(C)(=O)=O)CC3)cc2)c1 | 5 | 109 | -1 | 109 | · | · | ·
CCOc1ccc(C(=O)/C=C/c2cn(CN3CCN(C)CC3)c3ccccc23)cc1 | 41* | 204* | · | 112 | 156 | 27 | 109
Cc1ccc(C(=O)Nc2ccc(C)c(S(=O)(=O)Nc3ccccc3Cl)c2)s1 | 2 | 105 | -8 | 104 | · | · | ·
COc1ccccc1NC(=O)C1CCCN1C(=O)Nc1ccc(F)cc1 (stereo not drawn) | -2 | 100 | 3 | 105 | · | · | ·
Cc1cc(C2N=C(N)Nc3nc4ccccc4n32)c(C)n1-c1ccccc1Cl (stereo not drawn) | 26* | 138* | · | 113 | 148 | 17 | 96
CCCCCOc1ccc(CSC(=N)N)cc1[N+](=O)[O-] | 34* | 148* | · | 108 | 139 | 23 | 112
CCN(CC)CCSc1nc2ccccc2n1Cc1ccccc1 | 6 | 114 | -8 | 108 | · | · | ·
CCOC(=O)c1cn[nH]c1NC(=S)Nc1ccc(OC)cc1 | -21 | 62 | -8 | 50*[inhibitor] | 106 | -1 | 106
Cc1ccc(C2=NN(S(C)(=O)=O)C(c3ccc4c(c3)OCO4)C2)cc1 (stereo not drawn) | 25 | · | -1 | 10*[inhibitor] | 98 | -6 | 96
COC(=O)Cn1c(=NC(=O)c2cc(OC)cc(OC)c2)sc2cc(OC)ccc21 | 0 | 103 | 6 | 130* | 99 | -10 | 105
COC(=O)c1cc(OC)c(OC)cc1NC(=O)Cc1cccs1 | -46 | 7.0*[inhibitor] | 1 | 5.0*[inhibitor] | 99 | -3 | 98
COC(=O)CCC(=O)OC1(C)C(=O)C2=CN(CCc3c[nH]c4ccccc34)C(c3ccc(OC)cc3)=CC2=C(Br)C1=O (stereo not drawn) | -3 | 88 | · | 84 | · | · | ·
O=C(Nc1ccc2nc3n(c(=O)c2c1)CCCC3)c1cccc([N+](=O)[O-])c1 | 2 | 112 | -2 | 139* | 101 | -5 | 99
COC(=O)c1c(-c2c(Cl)cccc2Cl)noc1C(=O)NNC(=O)N(C)C | -5 | 96 | 3 | 99 | · | · | ·
CCOC(=O)c1cc(CC)sc1NC(=O)c1ccc(N2C(=O)CCC2=O)cc1 | -3 | 101 | 2 | 102 | · | · | ·
CC(C)(C)c1ccc(C(=O)N/C(=C\c2ccco2)C(=O)O)cc1 | 0 | 99 | 2 | 102 | · | · | ·
O=C(NCCc1ccccn1)c1cc(-c2ccc(Cl)c(Cl)c2Cl)nc2ccccc12 | 19 | 121 | -17 | 105 | · | · | ·
SMILES | MEKK2 mut-MEK5 | MEKK2 WT-MEK5 | Hep lipid drop | MEKK3 PB1 HTS | MEKK2wt confirm | MEKK2mut-MEK5 | MEKK3-MEK5 inh
CC(C)(C)C(O)C(Cc1ccccc1Cl)n1cncn1 (stereo not drawn) | 3 | 102 | 4 | 102 | · | · | ·
N=c1n(CC(=O)c2ccc(Br)s2)c2ccccc2n1Cc1ccccc1 | 39 | 158* | -24 | 102 | 145 | 11 | 100
CCn1c(CCNC(=O)c2cccs2)nnc1SCC(=O)NC1CCCCC1 | -41 | 0.0*[inhibitor] | 1 | 1.0*[inhibitor] | 94 | -8 | 96
CCc1ccc(C2CC(c3ccco3)=NN2S(C)(=O)=O)cc1 (stereo not drawn) | 55* | · | · | 89 | 81 | -9 | 89
CCOC(=O)c1cc(C#N)c(C)nc1N(CC)CC | -4 | 99 | 12 | 94 | · | · | ·
CC(=O)c1ccc(N2CCN(CN3C(=O)CC4(CCCC4)C3=O)CC2)c(F)c1 | 7 | 103 | -12 | 100 | · | · | ·
Cc1cc2oc(=O)cc(CSc3nnc(-c4cccs4)o3)c2cc1C(C)C | 0 | 99 | -13 | 134* | 96 | -3 | 101
CCN(CCn1cccn1)C(=O)c1cc(COc2cccc3cccnc23)on1 | 2 | 104 | -2 | 101 | · | · | ·
N#Cc1ccccc1NC(=O)c1ccccc1OCC(=O)Nc1ccc2c(c1)oc1ccccc12 | -11 | 88 | · | 78*[inhibitor] | 91 | -33 | 96
CCN1CCN(CCNC(=O)c2ccc(/C=C3\Sc4ccccc4N(Cc4ccccc4F)C3=O)cc2)CC1 | 2 | 121 | -16 | 103 | · | · | ·
COc1ccc(CC(=O)OCC(=O)NCc2ccccc2Cl)cc1 | 5 | 136 | -2 | 151* | 107 | 4 | 105
O=C(Nc1ccc(O)cc1)/C(=C\C=C\c1ccccc1)NC(=O)c1ccccc1 | -9 | 93 | 9 | 99 | · | · | ·
COc1ccccc1NS(=O)(=O)c1cc(NC(=O)c2cnccn2)ccc1N1CCOCC1 | -24 | 72 | -2 | 58*[inhibitor] | 105 | 6 | 102
